Measurements pooled from the literature.
Each line is one published result; the experiments were not run side by side.
KDM1A: Lysine-specific histone demethylase 1A (KDM1A, Homo sapiens, UniProt O60341)
TRIM24: Transcription intermediary factor 1-alpha (TRIM24, Homo sapiens, UniProt O15164)
BRD3 BD2: Bromodomain-containing protein 3, BD2 (BRD3, Homo sapiens, UniProt Q15059)

CN1CCN(C(=O)[C@H](CCCN[C@@H]2C[C@H]2c2ccc(F)cc2)NC(=O)c2ccc(-n3ccnn3)cc2)CC1 — KI (inactivation) (KDM1A; enzyme activity, inhibitor): 1190 nM
COc1cc(Cl)c(C(=O)N[C@@H](CN[C@H]2CC[C@@H](N)CC2)Cc2ccc(C#N)cc2)cc1-c1ccc(CN[C@H](C)c2ccc(C)cc2)o1 — remaining activity (Testis-specific serine/threonine-protein kinase 4 (TSSK4, Homo sapiens, UniProt Q6SA08); enzyme activity, inhibitor; 1 µM): 98%
Cc1ccc(C(=O)Nc2ccc(CN3CCN(C)CC3)c(C(F)(F)F)c2)cc1C#Cc1cnc2cccnn12 — remaining activity (Phosphatidylinositol 4-phosphate 3-kinase C2 domain-containing subunit beta (PIK3C2B, Homo sapiens, UniProt O00750); enzyme activity, inhibitor; 23.5 nM): 90%
CC(=O)N[C@H](C(=O)N[C@H](C(=O)N[C@@H](Cc1ccccc1)C(=O)N[C@H](C(=O)N[C@@H](CO)C(=O)N[C@@H](Cc1c[nH]c2ccccc12)C(=O)N[C@@H](CCC(=O)O)C(=O)N[C@@H](CCC(=O)O)C(=O)N[C@@H](Cc1ccc(O)cc1)C(=O)N[C@@H](CC(C)C)C(=O)N[C@@H](CC(=O)O)C(=O)N[C@@H](Cc1c[nH]c2ccccc12)C(=O)N[C@H](C(N)=O)C(C)C)[C@@H](C)O)C(C)C)[C@@H](C)O — koff (Proprotein convertase subtilisin/kexin type 9 (PCSK9, Homo sapiens, UniProt Q8NBP7); binding, SPR): 0.173 s⁻¹
C[S+]([O-])c1ccc(-c2nc(-c3ccncc3)c(-c3ccc(F)cc3)[nH]2)cc1 (stereo not shown) — ΔTm (TRIM24; thermal stability, DSF; 10 µM): 1.4 °C
NS(=O)(=O)c1ccc(Nc2nc(-c3ccc(F)cc3)c3ccccc3n2)cc1 — remaining binding (ATPase family AAA domain-containing protein 2B (ATAD2B, Homo sapiens, UniProt Q9ULI0); binding, competition with immobilised ligand; 1 µM): 76%
O=C(O)c1ccc(CN2CCC(CN[C@@H]3C[C@H]3c3ccccc3)CC2)cc1 — KI (inactivation) (KDM1A; enzyme activity, inhibitor): 2140 nM
Cc1cc2c(cc1N1C(=O)c3cccc4c(Cl)ccc(c34)C1=O)n(C)c(=O)n2C — ΔTm (BRD3 BD2; thermal stability, DSF; 10 µM): 0.1 °C
Nc1ncnc2occ(-c3ccc(NC(=O)Nc4cc(C(F)(F)F)ccc4F)cc3)c12 — remaining signal (Cyclin-dependent kinase 15 (CDK15, Homo sapiens, UniProt Q96Q40); cell-free assay, inhibitor; 20 µM): 1.1%
Cc1cnc(Nc2ccc(OCCN3CCCC3)cc2)nc1Nc1cccc(S(=O)(=O)NC(C)(C)C)c1 — ΔTm (BRD3 BD2; thermal stability, DSF; 10 µM): 3.4 °C
COc1cc2c(NC3CCN(C(C)C)CC3)nc(C3CCCCC3)nc2cc1OCCCN1CCCC1 — ΔTm (Histone-lysine N-methyltransferase EHMT1 (EHMT1, Homo sapiens, UniProt Q9H9B1); thermal stability, DSF; 100 µM): 8 °C
Oc1ccc(-c2nc(-c3ccncc3)c(-c3ccc(F)cc3)[nH]2)cc1 — ΔTm (TRIM24; thermal stability, DSF; 10 µM): -0.23 °C
CC(C)(C)N1C(=O)[C@H]2Cc3c([nH]c4ccccc34)[C@H](c3cccnc3)N2C1=O — inhibition (cGMP-specific 3',5'-cyclic phosphodiesterase (PDE5A, Homo sapiens, UniProt O76074); enzyme activity, inhibitor, FP; 50 µM): 89%
